According to ChEMBL document CHEMBL1153828, “Structures of the tyrosine kinase domain of fibroblast growth factor receptor in complex with inhibitors” (Science, 1997):
Activity calls are given as the source filed them. The rule behind the calls is not given here.

Columns and labels:
[1] = biological target: Insulin receptor (Mus musculus) (UniProt P15208); assay: Inhibition of insulin receptor in mouse NIHIR cells assessed as inhibition of insulin-stimulated IRS1 phosphorylation; type: cell-based
Insulin receptor (Mus musculus), sequence (P15208 28-748 limits assumed): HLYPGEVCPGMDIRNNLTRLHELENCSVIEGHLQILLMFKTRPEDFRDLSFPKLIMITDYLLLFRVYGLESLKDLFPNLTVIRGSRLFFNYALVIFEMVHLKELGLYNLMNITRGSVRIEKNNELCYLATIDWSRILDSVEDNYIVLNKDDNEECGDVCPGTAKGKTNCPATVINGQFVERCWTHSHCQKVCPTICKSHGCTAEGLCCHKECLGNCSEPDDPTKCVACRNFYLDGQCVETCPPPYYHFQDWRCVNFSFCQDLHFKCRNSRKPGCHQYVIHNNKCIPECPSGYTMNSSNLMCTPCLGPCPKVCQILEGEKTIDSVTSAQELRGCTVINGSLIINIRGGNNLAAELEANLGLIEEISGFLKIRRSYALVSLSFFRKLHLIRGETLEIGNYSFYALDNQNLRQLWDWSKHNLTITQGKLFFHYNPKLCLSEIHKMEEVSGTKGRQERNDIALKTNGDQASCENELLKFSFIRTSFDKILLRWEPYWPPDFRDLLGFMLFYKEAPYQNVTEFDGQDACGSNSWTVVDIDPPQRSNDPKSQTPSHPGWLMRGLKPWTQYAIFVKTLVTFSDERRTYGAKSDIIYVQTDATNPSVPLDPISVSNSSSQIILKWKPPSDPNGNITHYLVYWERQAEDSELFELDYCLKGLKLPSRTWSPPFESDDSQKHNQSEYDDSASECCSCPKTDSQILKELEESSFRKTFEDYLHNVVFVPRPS
Insulin receptor (Mus musculus), sequence (P15208 753-1372 limits assumed): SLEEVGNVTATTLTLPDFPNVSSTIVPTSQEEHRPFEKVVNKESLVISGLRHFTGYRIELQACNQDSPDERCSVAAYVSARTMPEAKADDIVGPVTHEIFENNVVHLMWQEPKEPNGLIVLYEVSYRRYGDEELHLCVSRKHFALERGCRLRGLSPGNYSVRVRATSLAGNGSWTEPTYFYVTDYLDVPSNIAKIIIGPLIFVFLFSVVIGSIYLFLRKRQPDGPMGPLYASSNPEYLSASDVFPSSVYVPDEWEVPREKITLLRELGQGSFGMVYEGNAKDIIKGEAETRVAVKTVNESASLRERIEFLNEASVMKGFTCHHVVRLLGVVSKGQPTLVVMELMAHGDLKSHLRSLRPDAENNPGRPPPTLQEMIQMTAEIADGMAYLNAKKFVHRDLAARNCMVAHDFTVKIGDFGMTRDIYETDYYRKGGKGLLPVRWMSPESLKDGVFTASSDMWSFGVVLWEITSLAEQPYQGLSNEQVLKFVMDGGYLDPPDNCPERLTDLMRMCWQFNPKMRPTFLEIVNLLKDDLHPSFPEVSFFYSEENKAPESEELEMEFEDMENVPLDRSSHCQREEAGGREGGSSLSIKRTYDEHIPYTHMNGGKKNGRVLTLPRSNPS
Method in brief: (§1)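 Cells were preincubated with a range of inhibitor concentrations for 5 min at 37°C, then stimulated for 5 min at 37°C: PDGF 40 ng/ml, insulin 1 μg/ml or EGF 100 ng/ml. Whole-lysate portions went directly to SDS-PAGE and anti-phosphotyrosine immunoblotting, and substrate phosphoproteins were located by position.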

[2] = biological target: Fibroblast growth factor receptor 1 (Homo sapiens, UniProt P11362); assay: Inhibition of FGFR1K autophosphorylation activity assessed as [32P] incorporation
Fibroblast growth factor receptor 1 (Homo sapiens, UniProt P11362), sequence (P11362 whole entry): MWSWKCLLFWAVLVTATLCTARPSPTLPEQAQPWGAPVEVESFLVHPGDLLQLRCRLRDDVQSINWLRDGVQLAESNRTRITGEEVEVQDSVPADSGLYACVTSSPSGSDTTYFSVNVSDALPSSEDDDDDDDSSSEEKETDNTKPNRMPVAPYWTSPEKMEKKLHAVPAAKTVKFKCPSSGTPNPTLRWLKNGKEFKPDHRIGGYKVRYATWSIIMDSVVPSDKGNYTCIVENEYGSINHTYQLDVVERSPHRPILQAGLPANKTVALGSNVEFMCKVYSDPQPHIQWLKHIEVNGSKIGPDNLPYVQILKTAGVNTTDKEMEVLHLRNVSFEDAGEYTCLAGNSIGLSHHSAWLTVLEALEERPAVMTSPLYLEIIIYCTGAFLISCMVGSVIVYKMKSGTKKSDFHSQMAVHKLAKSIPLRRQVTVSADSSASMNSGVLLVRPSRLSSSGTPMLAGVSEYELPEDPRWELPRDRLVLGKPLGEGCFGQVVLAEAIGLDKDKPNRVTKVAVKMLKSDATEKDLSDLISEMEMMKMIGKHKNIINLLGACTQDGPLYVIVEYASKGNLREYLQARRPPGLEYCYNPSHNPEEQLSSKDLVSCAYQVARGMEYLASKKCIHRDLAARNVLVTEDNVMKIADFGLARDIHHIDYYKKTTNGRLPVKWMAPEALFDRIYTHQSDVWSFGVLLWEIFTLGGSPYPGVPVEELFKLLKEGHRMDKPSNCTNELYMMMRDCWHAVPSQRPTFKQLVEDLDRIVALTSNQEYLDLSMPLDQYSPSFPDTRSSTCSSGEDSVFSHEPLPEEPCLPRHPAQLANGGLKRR

[3] = biological target: Fibroblast growth factor receptor 1 (Mus musculus, UniProt P16092); assay: Inhibition of acidic FGF-stimulated FGFR1 tyrosine autophosphorylation in mouse NIH/3T3 cells by immunoblotting; type: cell-based, NIH3T3
Fibroblast growth factor receptor 1 (Mus musculus, UniProt P16092), sequence (P16092 whole entry): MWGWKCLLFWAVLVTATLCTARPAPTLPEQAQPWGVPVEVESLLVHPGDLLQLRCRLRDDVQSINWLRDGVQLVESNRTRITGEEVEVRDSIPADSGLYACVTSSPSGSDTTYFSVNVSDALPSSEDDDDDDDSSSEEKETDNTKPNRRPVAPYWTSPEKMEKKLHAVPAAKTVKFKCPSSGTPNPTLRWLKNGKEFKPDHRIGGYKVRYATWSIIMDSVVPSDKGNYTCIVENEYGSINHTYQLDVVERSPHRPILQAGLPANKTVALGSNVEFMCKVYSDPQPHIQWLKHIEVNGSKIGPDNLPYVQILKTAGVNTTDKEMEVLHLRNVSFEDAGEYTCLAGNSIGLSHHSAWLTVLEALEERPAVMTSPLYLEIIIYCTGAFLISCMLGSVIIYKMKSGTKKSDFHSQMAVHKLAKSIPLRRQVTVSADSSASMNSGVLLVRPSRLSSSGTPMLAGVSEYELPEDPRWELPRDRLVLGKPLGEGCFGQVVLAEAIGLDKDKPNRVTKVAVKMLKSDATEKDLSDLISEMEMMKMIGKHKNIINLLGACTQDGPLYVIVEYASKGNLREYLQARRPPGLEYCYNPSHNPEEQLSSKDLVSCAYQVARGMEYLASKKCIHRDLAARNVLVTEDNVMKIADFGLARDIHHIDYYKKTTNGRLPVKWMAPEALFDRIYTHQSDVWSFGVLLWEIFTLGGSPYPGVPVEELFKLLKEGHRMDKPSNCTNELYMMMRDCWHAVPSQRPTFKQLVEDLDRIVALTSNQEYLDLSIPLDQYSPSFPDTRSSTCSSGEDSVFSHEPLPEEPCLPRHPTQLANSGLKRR

NIH3T3 = assay: Growth inhibition of mouse NIH/3T3 cells assessed as inhibition of acidic FGF-stimulated [3H]thymidine incorporation; type: functional, cell-based
Method in brief: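 NIH 3T3 cells, untreated or pretreated with inhibitor at 50 μM, were stimulated with aFGF and then labeled with [3H]thymidine. Thymidine incorporation was measured after 24 hours.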

[4] = biological target: T1, Platelet-derived growth factor receptor (Mus musculus) (UniProt P05622+P26618); assay: Inhibition of PDGFR in mouse NIH/3T3 cells assessed as inhibition of PDGF-stimulated tyrosine autophosphorylation by immunoblotting; type: cell-based; conditions: NIH3T3
Method in brief: (§2)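 Cells were preincubated with a range of inhibitor concentrations for 5 min at 37°C, then stimulated for 5 min at 37°C (unstimulated controls kept): PDGF 40 ng/ml for PDGFR, insulin 1 μg/ml for insulin receptor, EGF 100 ng/ml for EGFR. Lysates were immunoprecipitated with receptor-specific antibodies, run on SDS-PAGE and immunoblotted with anti-phosphotyrosine.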

[5] = biological target: T1, Platelet-derived growth factor receptor (Mus musculus); assay: Inhibition of PDGFR in mouse NIH/3T3 cells assessed as inhibition of PDGF-stimulated phospholipase C gamma phosphorylation by immunoblotting; type: cell-based; conditions: NIH3T3; method in brief: as §1
[6] = biological target: T1, Platelet-derived growth factor receptor (Mus musculus); assay: Inhibition of PDGFR in mouse NIH/3T3 cells assessed as PDGF-stimulated Erk2 activation by immunoblotting; type: cell-based; conditions: NIH3T3
[7] = biological target: T1, Platelet-derived growth factor receptor (Mus musculus); assay: Inhibition of PDGFR tyrosine phosphorylation in mouse NIH3T3 cells; type: cell-based; method in brief: as §2
[8] = biological target: Insulin receptor (Mus musculus) (UniProt P15208); assay: Inhibition of insulin-stimulated insulin receptor beta subunit autophosphorylation in mouse NIHIR cells; type: cell-based; method in brief: as §2
[9] = biological target: Epidermal growth factor receptor (Mus musculus) (UniProt Q01279); assay: Inhibition of EGFR phosphorylation in mouse NIH/3T3 cells at 200 uM; type: cell-based; conditions: NIH3T3
Epidermal growth factor receptor (Mus musculus), sequence (Q01279 whole entry): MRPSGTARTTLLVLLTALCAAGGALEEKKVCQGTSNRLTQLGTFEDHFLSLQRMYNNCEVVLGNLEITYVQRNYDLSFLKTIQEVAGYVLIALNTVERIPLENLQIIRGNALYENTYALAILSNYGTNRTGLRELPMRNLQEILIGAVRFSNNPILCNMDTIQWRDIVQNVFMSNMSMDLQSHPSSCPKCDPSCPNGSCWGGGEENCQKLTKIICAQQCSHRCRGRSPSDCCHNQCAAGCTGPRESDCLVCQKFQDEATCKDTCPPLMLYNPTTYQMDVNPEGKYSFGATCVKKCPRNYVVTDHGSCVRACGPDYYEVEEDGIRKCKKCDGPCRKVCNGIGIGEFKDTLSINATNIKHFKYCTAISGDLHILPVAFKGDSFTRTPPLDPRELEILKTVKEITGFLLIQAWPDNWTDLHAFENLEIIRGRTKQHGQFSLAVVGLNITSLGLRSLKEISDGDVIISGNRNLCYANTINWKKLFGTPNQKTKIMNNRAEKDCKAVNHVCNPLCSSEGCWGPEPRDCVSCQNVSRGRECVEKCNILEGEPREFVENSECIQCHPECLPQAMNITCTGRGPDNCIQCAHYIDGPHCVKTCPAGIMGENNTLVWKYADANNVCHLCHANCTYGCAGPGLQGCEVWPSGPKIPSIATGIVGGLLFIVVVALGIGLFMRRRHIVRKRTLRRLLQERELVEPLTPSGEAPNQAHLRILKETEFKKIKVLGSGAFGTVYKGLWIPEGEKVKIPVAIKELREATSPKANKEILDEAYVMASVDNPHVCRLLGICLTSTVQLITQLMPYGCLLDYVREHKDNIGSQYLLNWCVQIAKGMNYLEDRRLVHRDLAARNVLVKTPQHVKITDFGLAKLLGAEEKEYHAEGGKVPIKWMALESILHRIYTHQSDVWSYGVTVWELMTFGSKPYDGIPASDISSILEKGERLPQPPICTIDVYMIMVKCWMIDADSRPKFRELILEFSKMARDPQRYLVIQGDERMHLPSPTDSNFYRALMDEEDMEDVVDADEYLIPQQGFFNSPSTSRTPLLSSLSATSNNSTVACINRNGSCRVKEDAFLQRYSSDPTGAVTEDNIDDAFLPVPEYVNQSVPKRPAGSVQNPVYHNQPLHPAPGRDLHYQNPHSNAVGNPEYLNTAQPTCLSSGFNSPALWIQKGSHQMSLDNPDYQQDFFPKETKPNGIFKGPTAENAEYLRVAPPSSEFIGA

[10] = biological target: Insulin receptor (Mus musculus) (UniProt P15208); assay: Inhibition of insulin receptor tyrosine phosphorylation in mouse NIH3T3 cells; type: cell-based; method in brief: as §2
[11] = biological target: Epidermal growth factor receptor (Mus musculus) (UniProt Q01279); assay: Inhibition of EGF-stimulated EGFR phosphorylation in mouse HER14 cells by immunoblotting; type: cell-based; method in brief: as §2
[12] = biological target: Epidermal growth factor receptor (Mus musculus) (UniProt Q01279); assay: Inhibition of EGFR in mouse HER14 cells assessed as inhibition of EGF-stimulated Shc phosphorylation by immunoblotting; type: cell-based; method in brief: as §1
[13] = biological target: Epidermal growth factor receptor (Mus musculus) (UniProt Q01279); assay: Inhibition of EGFR in mouse HER14 cells assessed as inhibition of EGF-stimulated ERK2 activation by immunoblotting; type: cell-based

Structure (SMILES)	Activity [1]	IC50 [2]	IC50 [3]	Activity (NIH3T3)	Activity [4]	Activity [5]	Activity [6]	Activity [7]	Activity [8]	Activity [9]	Activity [10]	Activity [11]	Activity [12]	Activity [13]
O=CN1CCN(c2ccc(/C=C3\C(=O)Nc4ccccc43)cc2)CC1	Active	10 µM	20 µM	Active	Active	Active	Active	Active	Active	inactive	Active	–	–	–
Cc1c[nH]c(/C=C2\C(=O)Nc3ccccc32)c1CCC(=O)O	Active	10 µM	10 µM	Active	Active	Active	Active	–	Active	inactive	inactive	Active	Active	Active
